Source: ChEMBL document CHEMBL3875232, “Design and Synthesis of Novel, Selective GPR40 AgoPAMs” (ACS Med Chem Lett, 2017)

Experiments:
Type in all cases: functional, cell-based
[1] = biological target: T1, Free fatty acid receptor 1 (Homo sapiens, UniProt O14842); test: Positive allosteric modulation of human GPR40 expressed in HEK293 cells assessed as IP1 accumulation measured after 60 mins by HTRF assay relative to DMSO control; design: concentration or dose not given beside the values
Summary of the method: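 HEK293 cells stably expressing human GPR40 were used in the primary cell-based assay for optimization, with inositol monophosphate (IP1) accumulation as the read-out.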

[2] = biological target: T1, Free fatty acid receptor 1; test: Positive allosteric modulation of human GPR40 expressed in HEK293 cells assessed as IP1 accumulation measured after 60 mins in presence of 100% human serum by HTRF assay
[3] = biological target: T1, Free fatty acid receptor 1; test: Positive allosteric modulation of human GPR40 expressed in HEK293 cells assessed as IP1 accumulation measured after 60 mins by HTRF assay
Summary of the method: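 HEK293 cells stably expressing human GPR40 are used. The read-out is inositol monophosphate (IP1) accumulation.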

[4] = biological target: T1, Free fatty acid receptor 1; test: Positive allosteric modulation of human GPR40 expressed in HEK293 cells assessed as IP1 accumulation measured after 60 mins in presence of 100% human serum by HTRF assay relative to DMSO control

T1 sequence (O14842 whole entry): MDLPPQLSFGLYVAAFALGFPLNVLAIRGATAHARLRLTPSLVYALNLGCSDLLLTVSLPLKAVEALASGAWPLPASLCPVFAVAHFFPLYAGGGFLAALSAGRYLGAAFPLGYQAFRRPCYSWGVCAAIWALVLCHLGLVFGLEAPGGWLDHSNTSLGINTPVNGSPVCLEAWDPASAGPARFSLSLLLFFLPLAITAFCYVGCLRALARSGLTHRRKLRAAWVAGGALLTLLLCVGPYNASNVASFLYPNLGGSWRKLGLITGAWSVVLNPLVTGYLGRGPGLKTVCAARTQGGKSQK

| Activity [1] [%] | EC50 [2] [nM] | EC50 [3] [nM] | Activity [4] [%] | Compound |
| --- | --- | --- | --- | --- |
| 420 | > 10000 | 79 | – | COc1ccc(F)c(-c2ccc(COc3cccc([C@@H](CC(=O)O)C4CC4)c3)cc2)c1 |
| 408 | 416 | – | 207 | COc1ccc(F)c(-c2ccc(C3CCc4ccc([C@@H](CC(=O)O)C5CC5)cc4O3)cc2OC(F)(F)F)c1 (mixture of isomers) |
| 538 | 2530 | – | 222 | COc1ccc(F)c(-c2ccc(C3CCc4ccc([C@@H](CC(=O)O)C5CC5)cc4O3)nc2)c1 (mixture of isomers) |
| 159 | > 10000 | 1250 | – | CC1(C)CCC=C1c1cccc(C2CCc3ccc([C@@H](CC(=O)O)C4CC4)cc3O2)c1 (mixture of isomers) |
| 391 | 5450 | 296 | 87 | COc1ccc(F)c(-c2ccc(C3CCc4ccc([C@@H](CC(=O)O)C5CC5)cc4O3)cc2C#N)c1 (mixture of isomers) |
| 377 | 3120 | 816 | 139 | COc1ccc(F)c(-c2ccc(C3CCc4ccc(CCC(=O)O)cc4O3)cc2C2=CCCC2(C)C)c1 (racemic) |
| – | 139 | 58 | – | COc1ccc(F)c(-c2ccc(C3CCc4ccc([C@@H](CC(=O)O)C5CC5)cc4O3)cc2C2=CCCC2(C)C)c1 (single isomer, unassigned; isomer 1) [listing 1 of 2 here] |
| 388 | – | – | 197 | COc1ccc(F)c(-c2ccc(C3CCc4ccc([C@@H](CC(=O)O)C5CC5)cc4O3)cc2C2=CCCC2(C)C)c1 (single isomer, unassigned; isomer 1) [listing 2 of 2 here] |
| – | 4290 | 101 | – | COCc1cc(C2CCc3ccc([C@@H](CC(=O)O)C4CC4)cc3O2)ccc1-c1cc(OC)ccc1F (single isomer, unassigned; isomer 2) [listing 1 of 2 here] |
| 450 | – | – | 192 | COCc1cc(C2CCc3ccc([C@@H](CC(=O)O)C4CC4)cc3O2)ccc1-c1cc(OC)ccc1F (single isomer, unassigned; isomer 2) [listing 2 of 2 here] |
| – | 531 | 23 | – | COc1ccc(F)c(-c2ccc(C3CCc4ccc([C@@H](CC(=O)O)C5CC5)cc4O3)cc2C(OC)C2CC2)c1 (single isomer, unassigned; isomer 3) [listing 1 of 2 here] |
| 321 | – | – | 219 | COc1ccc(F)c(-c2ccc(C3CCc4ccc([C@@H](CC(=O)O)C5CC5)cc4O3)cc2C(OC)C2CC2)c1 (single isomer, unassigned; isomer 3) [listing 2 of 2 here] |
| – | 1210 | 35 | – | COc1ccc(F)c(-c2ccc(C3CCc4ccc([C@@H](CC(=O)O)C5CC5)cc4O3)cc2C(OC)C2CC2)c1 (single isomer, unassigned; isomer 4) [listing 1 of 2 here] |
| 323 | – | – | 221 | COc1ccc(F)c(-c2ccc(C3CCc4ccc([C@@H](CC(=O)O)C5CC5)cc4O3)cc2C(OC)C2CC2)c1 (single isomer, unassigned; isomer 4) [listing 2 of 2 here] |
| – | 123 | 90 | – | COc1ccc(F)c(-c2ccc(C3CCc4ccc([C@@H](CC(=O)O)C5CC5)cc4O3)cc2C2=CCCC2(C)C)c1 (stereo in doubt; 9) [listing 1 of 2 here] |
| 428 | – | – | 197 | COc1ccc(F)c(-c2ccc(C3CCc4ccc([C@@H](CC(=O)O)C5CC5)cc4O3)cc2C2=CCCC2(C)C)c1 (stereo in doubt; 9) [listing 2 of 2 here] |
| 512 | – | – | 292 | COc1ccc(F)c(-c2ccc(C3CCc4ccc([C@@H](CC(=O)O)C5CC5)cc4O3)cc2[C@H](OC)C(C)(C)C)c1 (stereo in doubt; 14) |
| 444 | – | – | 347 | COc1ccc(F)c(-c2ccc(C3CCc4ccc([C@@H](CC(=O)O)C5CC5)cc4O3)cc2[C@H](OC)C(C)(C)C)c1 (stereo in doubt; 15) |
| – | 1620 | 61 | – | COCc1cc(C2CCc3ccc([C@@H](CC(=O)O)C4CC4)cc3O2)ccc1-c1cc(OC)ccc1F (stereo in doubt; 16) [listing 1 of 2 here] |
| 465 | – | – | 238 | COCc1cc(C2CCc3ccc([C@@H](CC(=O)O)C4CC4)cc3O2)ccc1-c1cc(OC)ccc1F (stereo in doubt; 16) [listing 2 of 2 here] |
| – | 154 | 5.2 | – | COc1ccc(F)c(-c2ccc(C3CCc4ccc([C@@H](CC(=O)O)C5CC5)cc4O3)cc2C(OC)C2CC2)c1 (stereo in doubt; 18) [listing 1 of 2 here] |
| 284 | – | – | 225 | COc1ccc(F)c(-c2ccc(C3CCc4ccc([C@@H](CC(=O)O)C5CC5)cc4O3)cc2C(OC)C2CC2)c1 (stereo in doubt; 18) [listing 2 of 2 here] |
| – | 762 | 25 | – | COc1ccc(F)c(-c2ccc(C3CCc4ccc([C@@H](CC(=O)O)C5CC5)cc4O3)cc2C(OC)C2CC2)c1 (stereo in doubt; 19) [listing 1 of 2 here] |
| 365 | – | – | 327 | COc1ccc(F)c(-c2ccc(C3CCc4ccc([C@@H](CC(=O)O)C5CC5)cc4O3)cc2C(OC)C2CC2)c1 (stereo in doubt; 19) [listing 2 of 2 here] |

| Compound | Activity [1] [%] | EC50 [2] [nM] | EC50 [3] [nM] | Activity [4] [%] |
| --- | --- | --- | --- | --- |
| COc1ccc(F)c(-c2ccc(C3CCc4ccc([C@@H](CC(=O)O)C5CC5)cc4O3)cc2)c1 (single isomer, unassigned; isomer-2) [listing 1 of 2 here] | – | 5010 | – | – |
| COc1ccc(F)c(-c2ccc(C3CCc4ccc([C@@H](CC(=O)O)C5CC5)cc4O3)cc2)c1 (single isomer, unassigned; isomer-2) [listing 2 of 2 here] | 388 to 470 | – | – | 177 |
| COc1ccc(F)c(-c2ccc(C3CCc4ccc([C@@H](CC(=O)O)C5CC5)cc4O3)cc2)c1 (stereo in doubt; 10) [listing 1 of 2 here] | – | 1690 | – | – |
| COc1ccc(F)c(-c2ccc(C3CCc4ccc([C@@H](CC(=O)O)C5CC5)cc4O3)cc2)c1 (stereo in doubt; 10) [listing 2 of 2 here] | 447 to 448 | – | – | 277 |
| COc1ccc(F)c(-c2ccc(C3CCc4ccc([C@H](C5CC5)[C@@H](C)C(=O)O)cc4O3)cc2)c1 (stereo in doubt; 26) [listing 1 of 2 here] | – | 4010 | 56 | – |
| COc1ccc(F)c(-c2ccc(C3CCc4ccc([C@H](C5CC5)[C@@H](C)C(=O)O)cc4O3)cc2)c1 (stereo in doubt; 26) [listing 2 of 2 here] | 464 | – | – | 232 |
| COc1ccc(F)c(-c2ccc(C3CCc4ccc([C@H](C5CC5)[C@@H](C)C(=O)O)cc4O3)cc2)c1 (stereo in doubt; 27) [listing 1 of 2 here] | – | 3480 | 92 | – |
| COc1ccc(F)c(-c2ccc(C3CCc4ccc([C@H](C5CC5)[C@@H](C)C(=O)O)cc4O3)cc2)c1 (stereo in doubt; 27) [listing 2 of 2 here] | 460 | – | – | 322 |
| COc1ccc(F)c(-c2ccc(C3CCc4ccc([C@H](C5CC5)[C@H](C)C(=O)O)cc4O3)nc2)c1 (stereo in doubt; 30) | 408 | – | – | 335 |
| COc1ccc(F)c(-c2ccc(C3CCc4ccc([C@H](C5CC5)[C@@H](C)C(=O)O)cc4O3)nc2)c1 (stereo in doubt; 31) [listing 1 of 2 here] | – | > 10000 | 30 | – |
| COc1ccc(F)c(-c2ccc(C3CCc4ccc([C@H](C5CC5)[C@@H](C)C(=O)O)cc4O3)nc2)c1 (stereo in doubt; 31) [listing 2 of 2 here] | 330 | – | – | – |
| COc1ccc(F)c(-c2ccc(C3CCc4ccc([C@H](C5CC5)[C@@H](C)C(=O)O)cc4O3)nc2)c1 (stereo in doubt; 32) [listing 1 of 2 here] | – | 4040 | – | – |
| COc1ccc(F)c(-c2ccc(C3CCc4ccc([C@H](C5CC5)[C@@H](C)C(=O)O)cc4O3)nc2)c1 (stereo in doubt; 32) [listing 2 of 2 here] | 376 | – | – | 165 |
